Source: ChEMBL document CHEMBL2311431, “Synthesis and biological evaluation of some 5-arylidene-2-(1,3-thiazol-2-ylimino)-1,3-thiazolidin-4-ones as dual anti-inflammatory/antimicrobial agents” (Bioorg Med Chem, 2013)
Values after ≈ are worked out from the molar mass of the structure shown.

Experiments:
Listeria monocytogenes [1] = test: Bactericidal activity against Listeria monocytogenes NCTC 7973 after 72 hrs by serial subcultivation method; format: functional; conditions: NCTC 7973, 72 h
Micrococcus flavus [2] = test: Bactericidal activity against Micrococcus flavus ATCC 10240 after 72 hrs by serial subcultivation method; format: functional; conditions: ATCC 10240, 72 h
[3] = (§1) Inhibition of soybean lipoxygenase assessed as inhibition of sodium linolate conversion to 13-hydroperoxylinoleic acid after 4 mins by spectrophotometry; parameters: species or system Glycine max; conditions: read-out: IC50
Glycine max = test: as §1
Trichoderma viride [4] = test: Antifungal activity against Trichoderma viride IAM 5061 after 72 hrs by serial dilution technique; format: functional; conditions: IAM 5061, 72 h
Outline: (§2)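 Serial dilution in malt broth; compounds from 1 mg/ml stocks in 5% DMSO; 72 h at 28 °C. MIC is the lowest concentration with no visible growth under a binocular microscope. Run in duplicate, repeated three times.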

Pseudomonas aeruginosa [5] = test: Antibacterial activity against Pseudomonas aeruginosa ATCC 27853 after 24 hr by microdilution test; format: functional; conditions: ATCC 27853, 24 h
Outline: (§3)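 Broth microdilution in LB medium, about 1.0×10^4 cfu per well; compounds from 1 mg/ml stocks in 5% DMSO. Incubated 24 h. MIC is the lowest concentration with no visible growth under a binocular microscope. Run in duplicate, repeated three times.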

Aspergillus fumigatus [6] = test: Antifungal activity against Aspergillus fumigatus after 72 hrs by serial dilution technique; format: functional; outline: as §2
Mus musculus [7] = test: Acute toxicity in AKR mouse up to 0.5 mmol/kg, ip; format: organism-based; conditions: in vivo
Aspergillus flavus [8] = test: Fungicidal activity against Aspergillus flavus ATCC 9643 after 72 hrs by serial subcultivation method; format: functional; conditions: ATCC 9643, 72 h
Aspergillus niger [9] = test: Fungicidal activity against Aspergillus niger ATCC 6275 after 72 hrs by serial subcultivation method; format: functional; conditions: ATCC 6275, 72 h
Aspergillus niger [10] = test: Antifungal activity against Aspergillus niger ATCC 6275 after 72 hrs by serial dilution technique; format: functional; conditions: ATCC 6275, 72 h; outline: as §2
Mus musculus [11] = test: Antiinflammatory activity in AKR mouse assessed as inhibition of carrageenan-induced paw edema at 0.01 mmol/kg, ip measured after 3.5 hrs of carrageenan-challenge; format: functional
Outline: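 AKR mice of both sexes (pregnant females excluded), 6-10 per group, fasted during the experiment. Edema induced by intradermal 0.05 mL of 2% carrageenin into the right hind paw. Compound given at 0.01 mmol/kg ip, suspended in water with Tween-80, at the same time as carrageenin.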

Staphylococcus aureus [12] = test: Antibacterial activity against Staphylococcus aureus ATCC 6538 after 24 hr by microdilution test; format: functional; conditions: ATCC 6538, 24 h; outline: as §3
Escherichia coli [13] = test: Antibacterial activity against Escherichia coli ATCC 35210 after 24 hr by microdilution test; format: functional; conditions: ATCC 35210, 24 h; outline: as §3
Aspergillus flavus [14] = test: Antifungal activity against Aspergillus flavus ATCC 9643 after 72 hrs by serial dilution technique; format: functional; conditions: ATCC 9643, 72 h; outline: as §2
Trichoderma viride [15] = test: Fungicidal activity against Trichoderma viride IAM 5061 after 72 hrs by serial subcultivation method; format: functional; conditions: IAM 5061, 72 h
Talaromyces funiculosus [16] = test: Fungicidal activity against Penicillium funiculosum ATCC 36839 after 72 hrs by serial subcultivation method; format: functional; conditions: ATCC 36839, 72 h
Micrococcus flavus [17] = test: Antibacterial activity against Micrococcus flavus ATCC 10240 after 24 hr by microdilution test; format: functional; conditions: ATCC 10240, 24 h; outline: as §3
Bacillus cereus [18] = test: Bactericidal activity against Bacillus cereus clinical isolate after 72 hrs by serial subcultivation method; format: functional
Aspergillus fumigatus [19] = test: Fungicidal activity against Aspergillus fumigatus after 72 hrs by serial subcultivation method; format: functional
Pseudomonas aeruginosa [20] = test: Bactericidal activity against Pseudomonas aeruginosa ATCC 27853 after 72 hrs by serial subcultivation method; format: functional; conditions: ATCC 27853, 72 h
Staphylococcus aureus [21] = test: Bactericidal activity against Staphylococcus aureus ATCC 6538 after 72 hrs by serial subcultivation method; format: functional; conditions: ATCC 6538, 72 h
Listeria monocytogenes [22] = test: Antibacterial activity against Listeria monocytogenes NCTC 7973 after 24 hr by microdilution test; format: functional; conditions: NCTC 7973, 24 h; outline: as §3
Penicillium ochrochloron [23] = test: Antifungal activity against Penicillium ochrochloron ATCC 9112 after 72 hrs by serial dilution technique; format: functional; conditions: ATCC 9112, 72 h; outline: as §2
Escherichia coli [24] = test: Bactericidal activity against Escherichia coli ATCC 35210 after 72 hrs by serial subcultivation method; format: functional; conditions: ATCC 35210, 72 h
Bacillus cereus [25] = test: Antibacterial activity against Bacillus cereus clinical isolate after 24 hr by microdilution test; format: functional; outline: as §3
Penicillium ochrochloron [26] = test: Fungicidal activity against Penicillium ochrochloron ATCC 9112 after 72 hrs by serial subcultivation method; format: functional; conditions: ATCC 9112, 72 h
Talaromyces funiculosus [27] = test: Antifungal activity against Penicillium funiculosum ATCC 36839 after 72 hrs by serial dilution technique; format: functional; conditions: ATCC 36839, 72 h; outline: as §2
[28] = biological target: T1, Prostaglandin G/H synthase 1 (Ovis aries) (UniProt P05979); test: (§4) Inhibition of ovine COX1 assessed as inhibition of PGF2a production by enzyme immunoassay; parameters: concentration or dose not given beside the values; conditions: concentration not given here
T1 sequence (whole entry): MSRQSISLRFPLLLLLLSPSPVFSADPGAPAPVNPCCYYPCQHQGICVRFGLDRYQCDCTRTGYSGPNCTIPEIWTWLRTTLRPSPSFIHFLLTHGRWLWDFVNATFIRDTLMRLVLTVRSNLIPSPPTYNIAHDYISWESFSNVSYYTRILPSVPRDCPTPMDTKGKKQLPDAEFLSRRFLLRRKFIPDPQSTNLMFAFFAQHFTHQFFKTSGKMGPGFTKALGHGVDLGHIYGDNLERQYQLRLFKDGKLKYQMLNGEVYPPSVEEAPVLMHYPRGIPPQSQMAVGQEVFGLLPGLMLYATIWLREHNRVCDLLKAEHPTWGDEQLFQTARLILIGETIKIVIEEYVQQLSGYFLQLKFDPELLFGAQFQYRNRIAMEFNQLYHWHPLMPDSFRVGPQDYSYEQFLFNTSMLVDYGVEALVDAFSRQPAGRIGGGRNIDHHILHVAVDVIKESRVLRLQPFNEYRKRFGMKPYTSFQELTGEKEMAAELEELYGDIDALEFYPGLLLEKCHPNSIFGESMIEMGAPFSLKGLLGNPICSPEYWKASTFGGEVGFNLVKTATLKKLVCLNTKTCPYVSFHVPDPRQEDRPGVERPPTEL
Outline: (§5)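 Ovine COX-1 from a commercial screening kit, tested with 0.1 µM arachidonic acid, which is below the saturating level. COX-derived PGH2 is reduced by SnCl2 to PGF2a, quantified by enzyme immunoassay with a broad prostaglandin antibody. At least triplicate.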

[29] = biological target: T2, Prostaglandin G/H synthase 1 (Ovis aries, UniProt P05979); test: as §4; outline: as §5
T2 sequence (P05979 whole entry): T1 sequence (whole entry)

For O=C1N/C(=N\c2nccs2)S/C1=C\c1ccc(Cl)cc1Cl, the MBC (Listeria monocytogenes [1]) was 84.2 µM (≈ 30 µg/mL), the MBC (Micrococcus flavus [2]) was 98.2 µM (≈ 35 µg/mL) and the IC50 [3] was 122 µM. It also gave an inhibition (Glycine max) of 54%, an MIC (Trichoderma viride [4]) of 28.1 µM (≈ 10 µg/mL) and an MIC (Pseudomonas aeruginosa [5]) of 28.1 µM (≈ 10 µg/mL). The MIC (Aspergillus fumigatus [6]) was 42.1 µM (≈ 15 µg/mL), the Activity (Mus musculus [7]) was “Non-toxic” and the MFC (Aspergillus flavus [8]) was 56.2 µM (≈ 20 µg/mL). The MFC (Aspergillus niger [9]) was 56.2 µM (≈ 20 µg/mL), the MIC (Aspergillus niger [10]) was 42.1 µM (≈ 15 µg/mL) and the inhibition in vivo at 10 µmol/kg (Mus musculus [11]) was 9.9%. For the same compound, the MIC (Staphylococcus aureus [12]) was 56.2 µM (≈ 20 µg/mL), the MIC (Escherichia coli [13]) was 21.1 µM (≈ 7.52 µg/mL) and the MIC (Aspergillus flavus [14]) was 42.1 µM (≈ 15 µg/mL). It also gave an MFC (Trichoderma viride [15]) of 42.1 µM (≈ 15 µg/mL), an MFC (Talaromyces funiculosus [16]) of 56.2 µM (≈ 20 µg/mL) and an MIC (Micrococcus flavus [17]) of 84.2 µM (≈ 30 µg/mL). The MBC (Bacillus cereus [18]) was 56.2 µM (≈ 20 µg/mL), the MFC (Aspergillus fumigatus [19]) was 56.2 µM (≈ 20 µg/mL) and the MBC (Pseudomonas aeruginosa [20]) was 70.2 µM (≈ 25 µg/mL). For the same compound, the MBC (Staphylococcus aureus [21]) was 70.2 µM (≈ 25 µg/mL), the MIC (Listeria monocytogenes [22]) was 70.2 µM (≈ 25 µg/mL) and the MIC (Penicillium ochrochloron [23]) was 42.1 µM (≈ 15 µg/mL). It also gave an MBC (Escherichia coli [24]) of 56.2 µM (≈ 20 µg/mL), an MIC (Bacillus cereus [25]) of 28.1 µM (≈ 10 µg/mL) and an MFC (Penicillium ochrochloron [26]) of 56.2 µM (≈ 20 µg/mL). For the same compound, the MIC (Talaromyces funiculosus [27]) was 28.1 µM (≈ 10 µg/mL), the inhibition [28] was 98% and the IC50 [29] was 32 µM.
